Source: PubChem (several laboratories)
Pf gametocyte = kills late stage P. falciparum gametocytes | hit rate 0.065% among 150,000 | inhibition, % at 10.9 µM | P. falciparum stage V gametocytes, ATP luminescence, 24 h | AID 743093;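 active = inhibition above the mean plus 3 SD of compounds within the control limits, set per campaign, cut at about 38% in these data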
Wee1 stabilizer = blocks degradation of human Wee1 kinase; P30291; HeLa Luc-Wee1K328M stability, luciferase luminescence; 100% = proteasome inhibitor MG132 effect; reporter increase, % at 5 µM; hit rate 1.2% among 220,000;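 active = activation above the mean of all tested compounds plus 3 SD, set per screening run, cut at about 8.8% in these data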;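 note: cells exposed to compound for 20 h before luminescence read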
Hsp70 act = switches on Hsp70 transcription | hit rate 0.04% among 200,000 | HeLa Hsp70 promoter luciferase reporter, luminescence; scaled: vehicle 0, proteasome-inhibitor control 100% | activation, % at 10 µM;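 active = activation above the mean across all tested compounds plus 3 SD, cutoff set per campaign, cut at about 5.5% in these data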
MDM2 E3 inh = blocks human Mdm2 ubiquitin ligase activity; hit rate 0.11% among 210,000; Q00987; signal enhancement, % at 5 µM; cell-based MDM2 ubiquitination luciferase reporter, 2 h; 0 = plate control, 100 = twice control, blank-subtracted; AID 1230;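 active = signal enhancement of 30% or more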;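 note: luminescence tracks abundance of the self-degrading MDM2-luciferase fusion protein; higher signal means inhibition of MDM2 E3 ligase activity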
Target sequence (Q00987 whole entry, looked up, the tested form may be a part): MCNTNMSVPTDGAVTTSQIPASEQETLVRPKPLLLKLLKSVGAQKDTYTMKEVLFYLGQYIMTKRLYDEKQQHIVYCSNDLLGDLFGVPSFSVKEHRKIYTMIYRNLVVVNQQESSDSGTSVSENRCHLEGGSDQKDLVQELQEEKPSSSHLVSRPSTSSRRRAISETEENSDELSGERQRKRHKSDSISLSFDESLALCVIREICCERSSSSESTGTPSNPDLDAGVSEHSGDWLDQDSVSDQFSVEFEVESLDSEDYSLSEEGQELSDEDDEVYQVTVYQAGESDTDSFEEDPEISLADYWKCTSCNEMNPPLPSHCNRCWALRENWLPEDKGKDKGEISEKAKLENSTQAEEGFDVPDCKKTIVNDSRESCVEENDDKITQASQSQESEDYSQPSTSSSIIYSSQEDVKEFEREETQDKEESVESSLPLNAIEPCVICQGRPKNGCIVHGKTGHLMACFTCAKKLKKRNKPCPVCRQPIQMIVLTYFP
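Assay system: mammalian cells stably expressing self-ubiquitinating, self-degrading MDM2 E3–luciferase fusion. Quantity: 2000 cells in each well. Medium: DMEM culture medium. Compound dosing: single-point 5 µM. Timing: cell settling 4 h, compound treatment 2 h, both 37 °C. Technique: luciferase luminescence. Read-out basis: percent signal gain over controls, blank-subtracted. Benchmarks: plate controls and plate blanks.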
Each line names hits and unclear results; the compound was inactive in the other large screens. Compounds with a hit are over-represented: about 1.3% of the library has one in this group of screens.

C=CCNC(=O)/C(C#N)=C/c1cc(Br)ccc1OC	Wee1 stabilizer 10.6
O=C(c1ccc(C(F)(F)F)cc1)C1CCCN(C(=O)CN2C(=O)CSC2=O)C1 (centres undefined)	Wee1 stabilizer 9.8
CCOc1ccccc1NC(=O)C1CCN(S(C)(=O)=O)CC1	none (no result: Wee1 stabilizer, Hsp70 act, MDM2 E3 inh)
O=C1CSC(c2cccs2)N1c1ccccc1 (centres undefined)	none
CN1C(C(=O)NCc2cccc(Br)c2)CC2Cn3c(nc4cc5ccccc5cc43)C21 (centres undefined)	MDM2 E3 inh 31.4 (no result: Wee1 stabilizer, Hsp70 act)
CCc1ccccc1N(C)S(=O)(=O)c1ccc2[nH]cc(C(=O)O)c(=O)c2c1	Wee1 stabilizer 9.5
CN(C)c1cccc(/C=C(\C#N)c2ccccc2)c1	Wee1 stabilizer 10.0 (no result: Pf gametocyte, Hsp70 act)
c1ccc(N2CCN(c3ccccc3)C2c2cccs2)cc1	MDM2 E3 inh 36.3 (no result: Pf gametocyte)
COc1cccc(/C=N/NC(=O)NC2CCCCC2)c1O	Wee1 stabilizer 10 (no result: Hsp70 act)
COc1ccc2[nH]cc(CCNC(=O)C3CCCO3)c2c1 (centres undefined)	Wee1 stabilizer 11
CCCOc1ccc(N2CC(C(=O)Nc3ccc(N4CCOCC4)cc3)CC2=O)cc1 (centres undefined)	none
CCCCOCCCNC(=O)c1ccc([N+](=O)[O-])c(C)c1	none (no result: Pf gametocyte)
Cc1ccc(S(=O)(=O)Nc2ncccn2)cc1	none (no result: Wee1 stabilizer, Hsp70 act, MDM2 E3 inh)
Cc1cccc(NC(=O)C(=O)NCC2CCCO2)c1 (centres undefined)	Wee1 stabilizer 8.8
COC(=O)c1cc(C(=O)N2CCc3ccccc32)cc([N+](=O)[O-])c1	none (no result: Wee1 stabilizer, Hsp70 act, MDM2 E3 inh)
Cc1cccc(NC(=O)COC(=O)c2cc3ccccc3oc2=O)c1	Wee1 stabilizer 8.9
COCCCNC(=O)Cn1cc(C(C)=O)c2ccccc21	none (no result: Pf gametocyte)
C=CCNc1nc(Cl)nc(NC2CCCCC2)n1	none (no result: Wee1 stabilizer, Hsp70 act, MDM2 E3 inh)
CCCn1cnc2scc(-c3ccc(C)c(C)c3)c2c1=O	none (no result: Wee1 stabilizer, Hsp70 act, MDM2 E3 inh)
Cc1nc(-c2ccccc2)sc1-c1ccn[nH]1	none
CN1C(C(=O)NCc2cccc(Br)c2)CC2Cn3c(nc4cc(Cl)c(Cl)cc43)C21 (centres undefined)	none (no result: Wee1 stabilizer, Hsp70 act)
O=S1(=O)C=C(Sc2nc3ccccc3s2)c2ccccc21	MDM2 E3 inh 51.6 (no result: Pf gametocyte)
CC(NC(=O)C(=O)NCCC1=CCCCC1)c1ccccc1 (centres undefined)	Wee1 stabilizer 8.8 (no result: Pf gametocyte, MDM2 E3 inh)
CCn1c(CSc2nc3ccccc3s2)nnc1SCC(=O)OC(C)(C)C	none
O=C(NCCc1ccccc1)c1nc2c(nnn2Cc2ccccc2Cl)c(=O)[nH]1	none (no result: Pf gametocyte)
CCOC(=O)c1c(C)c(C(=O)Nc2ccc3c(c2)OCCO3)c(C)n1C	Wee1 stabilizer 9.2 (no result: Pf gametocyte)
O=C(/C=C/c1cn(CC(O)CN2CCCCC2)c2ccccc12)c1ccccc1 (centres undefined)	none (no result: Hsp70 act)
C=C(C)CNC(=S)N/N=C/C1=CCC2CC1C2(C)C (centres undefined)	none
CC(C)OC(=O)c1ccc(NC(=O)C2C3CC4OC(=O)C2C4C3)cc1 (centres undefined)	Wee1 stabilizer 9.8
N#CCSc1nnc(-c2ccccc2O)n1Cc1ccccc1	Wee1 stabilizer 11 (no result: Pf gametocyte)
COc1ccc(N2CCN(CCNC(=O)c3ccc(NC(=O)C4CCCO4)cc3)CC2)cc1 (centres undefined)	none
CCCCCSc1nc(O)cc(=O)[nH]1	none
CC(=NCc1ccco1)c1c(C)[nH]n(-c2nc3ccccc3s2)c1=O	none (no result: Pf gametocyte)
CC[C@]12C(=O)N(C)C[C@H]([C@@H]3C(=O)N(C)C(=O)[C@@H]31)N2C(=O)c1ccc(Br)cc1	none (no result: Wee1 stabilizer, Hsp70 act, MDM2 E3 inh)
O=C(NCc1nc(-c2ccc(C(F)(F)F)cc2)no1)c1cccs1	Wee1 stabilizer 9.6 (no result: Hsp70 act)
COc1ccc2cc3cc(C(=O)Nc4ccc5c(c4)OCO5)oc3nc2c1	none (no result: Pf gametocyte)
CC(NC(=O)Cn1ncc(Cl)c(Cl)c1=O)C12CC3CC(CC(C3)C1)C2 (centres undefined)	MDM2 E3 inh 99 (no result: Pf gametocyte)
O=C(NCc1ccccc1)c1cc[n+](CC(=O)c2cccs2)cc1	none (no result: Hsp70 act)
CN(C(=O)C(Cl)Cl)C1CC2C=CC1C2 (centres undefined)	Wee1 stabilizer 10.8 (no result: Hsp70 act)
CN(C)c1ccc(/C=C(\C#N)C(=O)c2ccccc2)cc1	Wee1 stabilizer 9.3 (no result: Pf gametocyte, Hsp70 act)
C[C@@H](C(=O)NCc1ccccc1)[C@@H]1C[C@@]1(C)[C@@H](NC(=O)OCc1ccccc1)c1ccccc1	none (no result: MDM2 E3 inh)
COc1ccc(/C(N)=N/OC(=O)COc2ccccc2Cl)cc1	none
O=S(=O)(c1ccc(Cl)s1)N1CCCc2cccc(O)c21	Wee1 stabilizer 9.2 (no result: Pf gametocyte)
O=C(CCCc1ccccc1)Nc1cccc2c1CCCC2	Wee1 stabilizer 11
CCCC(=O)c1c(NCCO)cc(C)oc1=O	Wee1 stabilizer 8.9
Cc1ccc(NS(=O)(=O)c2ccc(C(=O)NCC3CCCO3)cc2)cc1 (centres undefined)	Wee1 stabilizer 10.7 (no result: Pf gametocyte)
O=C(Cc1ccccc1)NCC1CCCO1 (centres undefined)	Wee1 stabilizer 10.2 (no result: Pf gametocyte)
Cc1cc(C(=O)CSc2nnc(Nc3ccccc3)s2)c(C)n1CC1CCCO1 (centres undefined)	MDM2 E3 inh 31
Cc1cc(C(N)=O)nn1-c1c(Cl)cc(Cl)cc1Cl	none (no result: Hsp70 act)
CCCCC(=O)OCc1nc(N)nc(Nc2ccccc2C)n1	none
CC(C)C(=O)NNC(=O)c1cc2sccc2s1	none (no result: Hsp70 act)
N#Cc1nc(-c2ccc(Cl)cc2)oc1NCC1CCCO1 (centres undefined)	Wee1 stabilizer 11
C=CCn1c(SCc2ccccc2C#N)nnc1-c1cc(Br)ccc1O	Wee1 stabilizer 10 (no result: Pf gametocyte)
O=C(Nc1cccnc1Cl)c1cc([N+](=O)[O-])ccc1Cl	none
COc1ccccc1Nc1nc(NCc2ccco2)nc(N)c1[N+](=O)[O-]	none (no result: Hsp70 act)
CC(CCCC(C)(C)O)NC(=O)c1ccc(OC2CCN(C(=O)C3CC3)CC2)cc1 (centres undefined)	Wee1 stabilizer 8.9
O=C1OC[C@H]2CCCN2C(=O)[C@@H](CC(=O)N(CCO)Cc2ccccc2)C/C=C\C[C@@H]1Cc1ccc(F)cc1	none (no result: Wee1 stabilizer, Hsp70 act, MDM2 E3 inh)
Cc1nc(-c2ccccc2)[nH]c(=O)c1Oc1ccc(Cl)cc1Cl	none (no result: Hsp70 act)
CCOc1ccc2nc(SCC(=O)Nc3cc4c(cc3C(C)=O)OCO4)[nH]c2c1	none (no result: Pf gametocyte)
Cc1ccc(-n2nnc3c(=O)n(CC(=O)NCc4ccccc4)cnc32)cc1	Wee1 stabilizer 15 (no result: Pf gametocyte)
CN1OC2C(=O)N(c3ccccc3)C(=O)C2C1c1ccc(F)cc1 (centres undefined)	Wee1 stabilizer 17 (no result: Pf gametocyte)
COc1ccccc1CCNC(=O)NC1CCCCC1	Wee1 stabilizer 9.7
COc1cc(-c2nnc(COC(=O)c3c4c(nc5ccccc35)CCCC4)o2)cc(OC)c1OC	Wee1 stabilizer 10.0 (no result: Pf gametocyte)
CCc1ccccc1NC(=S)N(CCCN1CCOCC1)Cc1cccs1	none
Cc1cc(C(=O)CN2C(=O)NC3(CCCCC3)C2=O)c(C)n1Cc1ccc2c(c1)OCO2	Wee1 stabilizer 9.2 (no result: Pf gametocyte)
CCCC(=O)n1nc(-c2ccc(C)cc2)nc1NCc1ccco1	Wee1 stabilizer 10
Cc1ccc(NC(=O)C2C3CC4OC(=O)C2C4C3)cc1Cl (centres undefined)	none
O=C1C2ON(c3ccccc3)C(c3ccccc3F)C2C(=O)N1c1ccccc1 (centres undefined)	none
CC1CC(C)CN(C(=O)CCNS(=O)(=O)c2cccs2)C1 (centres undefined)	none
O=S(=O)(NCCN1CCOCC1)c1cc(Cl)ccc1Cl	none (no result: Wee1 stabilizer, Hsp70 act, MDM2 E3 inh)
